Test results taken from ChEMBL document CHEMBL4428033, “The Flavone Luteolin Inhibits Liver X Receptor Activation” (J Nat Prod, 2016).
Calls of active or inactive are those of the source. The calls are words filed in the database; no cut-off is given here.

Tests used:
Mus musculus [1] = test: Antihyperlipidemic activity in ethanol-induced steatosis C57BL/6 mouse model assessed as inhibition of serum triacylglycerol level at 50 mg/kg, po administered daily through oral gavage for 2 weeks by colorimetric method relative to control; type: functional; details: C57BL/6, po, 336 h
[2] = target: T1, Oxysterols receptor LXR-beta (Homo sapiens) (UniProt P55055); test: Inhibition of T0901317-induced human LXR-beta transcriptional activity after 22 hrs by cell based luciferase reporter gene assay
T1 sequence (whole entry): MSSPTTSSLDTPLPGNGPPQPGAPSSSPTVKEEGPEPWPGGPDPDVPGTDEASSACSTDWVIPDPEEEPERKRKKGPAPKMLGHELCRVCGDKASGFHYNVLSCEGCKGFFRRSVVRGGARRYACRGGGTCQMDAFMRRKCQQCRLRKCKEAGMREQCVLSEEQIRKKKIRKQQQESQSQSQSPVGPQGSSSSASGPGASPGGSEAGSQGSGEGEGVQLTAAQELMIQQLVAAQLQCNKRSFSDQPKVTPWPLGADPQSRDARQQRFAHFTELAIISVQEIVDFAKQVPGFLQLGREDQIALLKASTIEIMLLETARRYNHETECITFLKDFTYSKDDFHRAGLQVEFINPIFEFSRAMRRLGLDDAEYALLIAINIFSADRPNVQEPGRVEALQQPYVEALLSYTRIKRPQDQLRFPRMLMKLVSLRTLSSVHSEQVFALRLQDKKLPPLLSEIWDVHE
Method in brief: (§1)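 Commercial LXRα or LXRβ luciferase reporter cells (nonhuman mammalian) kept in medium or given T0901317 0.01–10 μM, alone or with luteolin 10, 25 or 50 μM, for 22 h. Luminescence read per kit instructions, 500 ms read time. RLU plotted against log T0901317 concentration.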

[3] = target: T2, Oxysterols receptor LXR-alpha (Homo sapiens) (UniProt Q13133); test: Inhibition of T0901317-induced human LXR-alpha transcriptional activity at 10 uM after 22 hrs by cell based luciferase reporter gene assay; method in brief: as §1
T2 sequence (whole entry): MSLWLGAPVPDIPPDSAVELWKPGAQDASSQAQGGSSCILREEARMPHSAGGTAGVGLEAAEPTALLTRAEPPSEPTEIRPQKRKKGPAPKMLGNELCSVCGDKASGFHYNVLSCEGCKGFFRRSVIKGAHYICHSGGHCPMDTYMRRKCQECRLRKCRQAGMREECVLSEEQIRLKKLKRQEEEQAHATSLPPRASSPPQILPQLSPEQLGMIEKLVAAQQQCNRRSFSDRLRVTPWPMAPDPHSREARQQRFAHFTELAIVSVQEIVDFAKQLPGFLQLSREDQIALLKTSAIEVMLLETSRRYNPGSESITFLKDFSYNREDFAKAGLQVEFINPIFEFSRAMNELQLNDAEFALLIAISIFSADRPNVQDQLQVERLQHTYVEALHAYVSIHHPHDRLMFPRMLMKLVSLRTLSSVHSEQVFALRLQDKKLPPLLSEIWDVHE

Liver X receptor = target: T3, Liver X receptor (Homo sapiens, UniProt Q13133+P55055); test: Transactivation of LXR-alpha/beta in human HepG2 cells assessed as upregulation of SREBP-1c mRNA expression at 10 to 50 uM after 12 hrs by RT-PCR method; type: cell-based; details: hepg2, 12 h
T3 sequence (Q13133 whole entry): T2 sequence (whole entry)
T3 sequence (P55055 whole entry): T1 sequence (whole entry)
Method in brief: (§2)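 HepG2 cells in low-glucose DMEM with 10% FBS, 37 °C, 5% CO2. Pretreated 1 h with T0901317 (0.01–10 μM, or 0.05 or 1 μM), or left in medium, then given luteolin 10, 25 or 50 μM for 12 h. Trizol RNA, SYBR-Green real-time RT-PCR for SREBP-1c, normalised to HPRT1. Pfaffl fold change versus medium control. Two independent experiments in duplicate, mean ± SEM.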

[4] = target: T4, Oxysterols receptor LXR-alpha/beta (Mus musculus) (UniProt Q9Z0Y9+Q60644); test: Inhibition of T0901317-induced LXR-alpha/beta transactivation in mouse RAW264.7 cells assessed as reduction in ABCA1 mRNA expression at 10 uM after 3 hrs by RT-PCR method; type: cell-based
Method in brief: (§3)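 RAW 264.7 macrophages pretreated 1 h with T0901317 (0.01–10 μM, or 1 μM), or left in medium, then luteolin 10, 25 or 50 μM for 3 h. ABCA1 mRNA by SYBR-Green real-time RT-PCR, normalised to HPRT1. Pfaffl fold change versus medium control or the T0901317-treated sample. Three independent experiments in duplicate, mean ± SEM. One-way ANOVA with Dunnett's test.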

[5] = target: T5, Oxysterols receptor LXR-alpha/beta (Mus musculus, UniProt Q9Z0Y9+Q60644); test: Transactivation of LXR-alpha/beta in mouse RAW264.7 cells assessed as upregulation of ABCA1 mRNA expression at 10 to 50 uM after 3 hrs by RT-PCR method; type: cell-based; details: raw264.7, 3 h; method in brief: as §3
T5 sequence (Q9Z0Y9 whole entry): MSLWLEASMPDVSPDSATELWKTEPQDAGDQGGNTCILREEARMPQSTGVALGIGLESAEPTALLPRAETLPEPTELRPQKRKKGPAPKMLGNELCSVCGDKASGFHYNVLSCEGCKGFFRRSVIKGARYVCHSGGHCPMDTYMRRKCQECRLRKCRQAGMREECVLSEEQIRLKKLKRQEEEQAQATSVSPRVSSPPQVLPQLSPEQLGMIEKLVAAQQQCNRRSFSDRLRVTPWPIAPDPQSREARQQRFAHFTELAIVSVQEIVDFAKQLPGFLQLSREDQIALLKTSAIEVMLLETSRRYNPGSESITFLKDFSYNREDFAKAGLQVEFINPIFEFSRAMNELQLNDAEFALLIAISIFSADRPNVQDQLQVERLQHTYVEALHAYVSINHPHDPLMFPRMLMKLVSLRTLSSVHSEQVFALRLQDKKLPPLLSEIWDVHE
T5 sequence (Q60644 whole entry): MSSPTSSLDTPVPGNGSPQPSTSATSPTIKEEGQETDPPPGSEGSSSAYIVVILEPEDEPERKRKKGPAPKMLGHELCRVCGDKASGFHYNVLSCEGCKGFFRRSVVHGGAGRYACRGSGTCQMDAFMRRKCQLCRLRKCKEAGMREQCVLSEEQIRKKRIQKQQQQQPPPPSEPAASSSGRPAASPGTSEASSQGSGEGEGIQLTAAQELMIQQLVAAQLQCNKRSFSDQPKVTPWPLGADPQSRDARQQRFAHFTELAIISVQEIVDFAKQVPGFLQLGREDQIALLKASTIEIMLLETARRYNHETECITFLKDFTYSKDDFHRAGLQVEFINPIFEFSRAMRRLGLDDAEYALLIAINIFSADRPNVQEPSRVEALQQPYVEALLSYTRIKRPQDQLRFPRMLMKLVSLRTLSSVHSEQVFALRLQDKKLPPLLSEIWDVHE

[6] = target: T1, Oxysterols receptor LXR-beta (Homo sapiens); test: Inhibition of T0901317-induced human LXR-beta transcriptional activity at 10 uM after 22 hrs by cell based luciferase reporter gene assay; method in brief: as §1
[7] = target: T4, Oxysterols receptor LXR-alpha/beta (Mus musculus); test: Inhibition of T0901317-induced LXR-alpha/beta transactivation in mouse RAW264.7 cells assessed as reduction in ABCA1 mRNA expression at 25 uM after 3 hrs by RT-PCR method relative to control; type: cell-based; method in brief: as §3
HepG2 [8] = test: Inhibition of T0901317-induced lipid accumulation in human HepG2 cells at 50 uM preincubated for 1 hr followed by T0901317 addition measured after 24 hrs by Oil Red-O dye based microscopic analysis; type: functional, cell-based
Method in brief: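 HepG2 cells preincubated 1 h with luteolin 25 or 50 μM, then T0901317 5 μM added for 24 h. Fixed in 4% paraformaldehyde for 20 min at room temperature. Stained with Oil Red-O (0.6% stock diluted 6:4 with water) for 45 min at room temperature, washed, then imaged by microscopy; absorbance recorded.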

HepG2 [9] = test: Cytotoxicity against human HepG2 cells assessed as reduction in cell viability at 10 to 50 uM after 12 hrs by MTT assay; type: cell-based; details: hepg2, 12 h
Method in brief: (§4)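 Cells treated as in the RT-PCR assays (T0901317 pretreatment 1 h, then luteolin 10, 25 or 50 μM; 12 h for HepG2, 3 h for RAW 264.7). MTT added at 37 °C for 60 min (HepG2) or 15 min (RAW 264.7). Formazan dissolved in acidic 2-propanol and read at 570 nm, reference 620 nm.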

[10] = target: T6, Liver X receptor (Homo sapiens) (UniProt Q13133+P55055); test: Inhibition of T0901317-induced LXR-alpha/beta transactivation in human HepG2 cells assessed as reduction in SREBP-1c mRNA expression at 50 uM after 12 hrs by RT-PCR method; type: cell-based; method in brief: as §2
[11] = target: T1, Oxysterols receptor LXR-beta (Homo sapiens); test: Transactivation of human LXR-beta at 10 to 50 uM after 22 hrs by cell based luciferase reporter gene assay; method in brief: as §1
[12] = target: T2, Oxysterols receptor LXR-alpha (Homo sapiens); test: Inhibition of T0901317-induced human LXR-alpha transcriptional activity after 22 hrs by cell based luciferase reporter gene assay; method in brief: as §1
[13] = target: T4, Oxysterols receptor LXR-alpha/beta (Mus musculus); test: Inhibition of T0901317-induced LXR-alpha/beta transactivation in mouse RAW264.7 cells assessed as reduction in ABCA1 mRNA expression at 50 uM after 3 hrs by RT-PCR method relative to control; type: cell-based; method in brief: as §3
[14] = target: T6, Liver X receptor (Homo sapiens); test: Inhibition of T0901317-induced LXR-alpha/beta transactivation in human HepG2 cells assessed as reduction in SREBP-1c mRNA expression at 10 to 25 uM after 12 hrs by RT-PCR method; type: cell-based; method in brief: as §2
[15] = target: T4, Oxysterols receptor LXR-alpha/beta (Mus musculus); test: Inhibition of T0901317-induced LXR-alpha/beta transactivation in mouse RAW264.7 cells assessed as reduction in ABCA1 mRNA expression after 3 hrs by RT-PCR method; type: cell-based; method in brief: as §3
[16] = target: T2, Oxysterols receptor LXR-alpha (Homo sapiens); test: Transactivation of human LXR-alpha at 10 to 50 uM after 22 hrs by cell based luciferase reporter gene assay; method in brief: as §1
RAW264.7 = test: Cytotoxicity against mouse RAW264.7 cells assessed as reduction in cell viability at 10 to 50 uM after 3 hrs by MTT assay; type: cell-based; details: raw264.7, 3 h; method in brief: as §4
Mus musculus [17] = test: Antihyperlipidemic activity in ethanol-induced steatosis C57BL/6 mouse model assessed as inhibition of serum LDL cholesterol level at 50 mg/kg, po administered daily through oral gavage for 2 weeks by colorimetric method relative to control; type: functional; details: C57BL/6, po, 336 h

## O=c1cc(-c2ccc(O)c(O)c2)oc2cc(O)cc(O)c12 [LUTEOLIN]
Mus musculus [1]
  inhibition in vivo at 50 mg/kg: 22%
[2]
  inhibition: Dose-dependent effect
[3]
  inhibition: inactive
Liver X receptor
  Activity: Not Active
[4]
  inhibition: inactive
[5]
  Activity: Not Active
[6]
  inhibition: inactive
[7]
  inhibition: 41%
HepG2 [8]
  inhibition: Active
HepG2 [9]
  Activity: Non-Toxic
[10]
  inhibition: Active
[11]
  Activity: inactive
[12]
  inhibition: Dose-dependent effect
[13]
  inhibition: 64%
[14]
  inhibition: inactive
[15]
  inhibition: Dose-dependent effect
[16]
  Activity: inactive
RAW264.7
  Activity: Non-Toxic
Mus musculus [17]
  inhibition in vivo at 50 mg/kg: 52%
